Reference: ChEMBL document CHEMBL1671716, “Antimicrobial susceptibility patterns for recent clinical isolates of anaerobic bacteria in South Korea” (2010)

Experiments:
[1] = test system: Bacteroides fragilis; assay: Antimicrobial activity against Bacteroides fragilis assessed as percent resistant isolates after 48 hrs by agar dilution method in presence of 4 ug/ml beta-lactamase inhibitor Tazobactam; assay type: functional
How it was run: (§1)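 CLSI agar dilution on recent Korean clinical anaerobe isolates. Inoculum 10^5 CFU per spot by replicator. Plates incubated in an anaerobic chamber at 37°C for 48 h. For piperacillin plus tazobactam, tazobactam was held constant at 4 μg/ml. Resistance and susceptibility rates derived from MICs.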

[2] = test system: Eggerthella lenta; assay: Antimicrobial activity against Eubacterium lentum assessed as percent resistant isolates after 48 hrs by agar dilution method in presence of 4 ug/ml beta-lactamase inhibitor Tazobactam; assay type: functional; how it was run: as §1
[3] = test system: Porphyromonas asaccharolytica; assay: Antimicrobial activity against Porphyromonas asaccharolytica after 48 hrs by agar dilution method in presence of 4 ug/ml beta-lactamase inhibitor Tazobactam; assay type: functional
How it was run: (§2)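 CLSI agar dilution (M11-A7); inoculum 10^5 CFU applied by replicator; plates incubated anaerobically 48 h at 37°C. For piperacillin-tazobactam, tazobactam held constant at 4 μg/ml.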

[4] = test system: Schaalia odontolytica; assay: Antimicrobial activity against Actinomyces odontolyticus assessed as percent resistant isolates after 48 hrs by agar dilution method in presence of 4 ug/ml beta-lactamase inhibitor Tazobactam; assay type: functional; how it was run: as §1
[5] = test system: Bacteroides caccae; assay: Antimicrobial activity against Bacteroides caccae after 48 hrs by agar dilution method in presence of 4 ug/ml beta-lactamase inhibitor Tazobactam; assay type: functional
How it was run: (§3)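 MICs by CLSI agar dilution for piperacillin combined with tazobactam, with tazobactam held constant at 4 μg/ml. Clinical anaerobe isolates inoculated at 10^5 CFU by Steers replicator. Plates kept in an anaerobic chamber at 37°C for 48 h.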

[6] = test system: Peptoniphilus asaccharolyticus; assay: Antimicrobial activity against Peptoniphilus asaccharolyticus assessed as percent resistant isolates after 48 hrs by agar dilution method in presence of 4 ug/ml beta-lactamase inhibitor Tazobactam; assay type: functional; how it was run: as §1
[7] = test system: Finegoldia magna; assay: Antimicrobial activity against Finegoldia magna assessed as percent resistant isolates after 48 hrs by agar dilution method in presence of 4 ug/ml beta-lactamase inhibitor Tazobactam; assay type: functional; how it was run: as §1
[8] = test system: Peptoniphilus asaccharolyticus; assay: Antimicrobial activity against Peptoniphilus asaccharolyticus after 48 hrs by agar dilution method in presence of 4 ug/ml beta-lactamase inhibitor Tazobactam; assay type: functional; how it was run: as §2
[9] = test system: Actinomyces israelii; assay: Antimicrobial activity against Actinomyces israelii after 48 hrs by agar dilution method in presence of 4 ug/ml beta-lactamase inhibitor Tazobactam; assay type: functional; how it was run: as §3
[10] = test system: Finegoldia magna; assay: Antimicrobial activity against Finegoldia magna after 48 hrs by agar dilution method in presence of 4 ug/ml beta-lactamase inhibitor Tazobactam; assay type: functional; how it was run: as §2
[11] = test system: Bifidobacterium sp.; assay: Antimicrobial activity against Bifidobacterium sp. assessed as percent resistant isolates after 48 hrs by agar dilution method in presence of 4 ug/ml beta-lactamase inhibitor Tazobactam; assay type: functional; how it was run: as §1
[12] = test system: Prevotella buccae; assay: Antimicrobial activity against Prevotella buccae assessed as percent resistant isolates after 48 hrs by agar dilution method in presence of 4 ug/ml beta-lactamase inhibitor Tazobactam; assay type: functional, Segatella buccae; how it was run: as §1
[13] = test system: Bacteroides ovatus; assay: Antimicrobial activity against Bacteroides ovatus assessed as percent resistant isolates after 48 hrs by agar dilution method in presence of 4 ug/ml beta-lactamase inhibitor Tazobactam; assay type: functional; how it was run: as §1
[14] = test system: Finegoldia magna; assay: Antimicrobial activity against Finegoldia magna assessed as percent susceptible isolates after 48 hrs by agar dilution method in presence of 4 ug/ml beta-lactamase inhibitor Tazobactam; assay type: functional; how it was run: as §2
[15] = test system: Parabacteroides distasonis; assay: Antimicrobial activity against Bacteroides distasonis assessed as percent susceptible isolates after 48 hrs by agar dilution method in presence of 4 ug/ml beta-lactamase inhibitor Tazobactam; assay type: functional
[16] = test system: Bacteroides ovatus; assay: Antimicrobial activity against Bacteroides ovatus after 48 hrs by agar dilution method in presence of 4 ug/ml beta-lactamase inhibitor Tazobactam; assay type: functional; how it was run: as §3
[17] = test system: Bacteroides caccae; assay: Antimicrobial activity against Bacteroides caccae assessed as percent resistant isolates after 48 hrs by agar dilution method in presence of 4 ug/ml beta-lactamase inhibitor Tazobactam; assay type: functional; how it was run: as §1
[18] = test system: Anaerococcus prevotii; assay: Antimicrobial activity against Anaerococcus prevotii assessed as percent susceptible isolates after 48 hrs by agar dilution method in presence of 4 ug/ml beta-lactamase inhibitor Tazobactam; assay type: functional
[19] = test system: Hoylesella oralis; assay: Antimicrobial activity against Prevotella oralis assessed as percent resistant isolates after 48 hrs by agar dilution method in presence of 4 ug/ml beta-lactamase inhibitor Tazobactam; assay type: functional; how it was run: as §1
[20] = test system: Bifidobacterium adolescentis; assay: Antimicrobial activity against Bifidobacterium adolescentis assessed as percent resistant isolates after 48 hrs by agar dilution method in presence of 4 ug/ml beta-lactamase inhibitor Tazobactam; assay type: functional; how it was run: as §1
[21] = test system: Parvimonas micra; assay: Antimicrobial activity against Peptostreptococcus micros assessed as percent susceptible isolates after 48 hrs by agar dilution method in presence of 4 ug/ml beta-lactamase inhibitor Tazobactam; assay type: functional; how it was run: as §2
[22] = test system: Peptostreptococcus anaerobius; assay: Antimicrobial activity against Peptostreptococcus anaerobius after 48 hrs by agar dilution method in presence of 4 ug/ml beta-lactamase inhibitor Tazobactam; assay type: functional; how it was run: as §2
[23] = test system: Bacteroides thetaiotaomicron; assay: Antimicrobial activity against Bacteroides thetaiotaomicron after 48 hrs by agar dilution method in presence of 4 ug/ml beta-lactamase inhibitor Tazobactam; assay type: functional; how it was run: as §3
[24] = test system: Phocaeicola vulgatus; assay: Antimicrobial activity against Bacteroides vulgatus assessed as percent susceptible isolates after 48 hrs by agar dilution method in presence of 4 ug/ml beta-lactamase inhibitor Tazobactam; assay type: functional
[25] = test system: Prevotella intermedia; assay: Antimicrobial activity against Prevotella intermedia assessed as percent resistant isolates after 48 hrs by agar dilution method in presence of 4 ug/ml beta-lactamase inhibitor Tazobactam; assay type: functional; how it was run: as §1
[26] = test system: Schaalia meyeri; assay: Antimicrobial activity against Actinomyces meyeri after 48 hrs by agar dilution method in presence of 4 ug/ml beta-lactamase inhibitor Tazobactam; assay type: functional; how it was run: as §3
[27] = test system: Actinomyces naeslundii; assay: Antimicrobial activity against Actinomyces naeslundii after 48 hrs by agar dilution method in presence of 4 ug/ml beta-lactamase inhibitor Tazobactam; assay type: functional; how it was run: as §3
[28] = test system: Parabacteroides distasonis; assay: Antimicrobial activity against Bacteroides distasonis after 48 hrs by agar dilution method in presence of 4 ug/ml beta-lactamase inhibitor Tazobactam; assay type: functional; how it was run: as §3
[29] = test system: Anaerococcus prevotii; assay: Antimicrobial activity against Anaerococcus prevotii assessed as percent resistant isolates after 48 hrs by agar dilution method in presence of 4 ug/ml beta-lactamase inhibitor Tazobactam; assay type: functional; how it was run: as §1
[30] = test system: Bacteroides caccae; assay: Antimicrobial activity against Bacteroides caccae assessed as percent susceptible isolates after 48 hrs by agar dilution method in presence of 4 ug/ml beta-lactamase inhibitor Tazobactam; assay type: functional
[31] = test system: Bacteroides thetaiotaomicron; assay: Antimicrobial activity against Bacteroides thetaiotaomicron assessed as percent susceptible isolates after 48 hrs by agar dilution method in presence of 4 ug/ml beta-lactamase inhibitor Tazobactam; assay type: functional
[32] = test system: Bifidobacterium sp.; assay: Antimicrobial activity against Bifidobacterium sp. after 48 hrs by agar dilution method in presence of 4 ug/ml beta-lactamase inhibitor Tazobactam; assay type: functional; how it was run: as §3
[33] = test system: Parabacteroides distasonis; assay: Antimicrobial activity against Bacteroides distasonis assessed as percent resistant isolates after 48 hrs by agar dilution method in presence of 4 ug/ml beta-lactamase inhibitor Tazobactam; assay type: functional; how it was run: as §1
[34] = test system: Fusobacterium necrogenes; assay: Antimicrobial activity against Fusobacterium necrogenes after 48 hrs by agar dilution method in presence of 4 ug/ml beta-lactamase inhibitor Tazobactam; assay type: functional; how it was run: as §2

`CCN1CCN(C(=O)N[C@@H](C(=O)N[C@@H]2C(=O)N3[C@@H]2SC(C)(C)[C@@H]3C(=O)O)c2ccccc2)C(=O)C1=O` [PIPERACILLIN] was tested. Which Activity [1] did it give?
The Activity was 2%.

And the Activity [2]?
Its Activity is 0%.

What about the MIC [3] of the same compound?
Its MIC is 0.03 µg/mL.

And the Activity [4]?
Its Activity is 0%.

What about the MIC50 [5] of the same compound?
The MIC50 was 8 µg/mL.

And the MIC90 [5]?
Its MIC90 is 64 µg/mL.

What about the Activity [6] of the same compound?
The Activity was 0%.

What about the Activity [7] of the same compound?
Its Activity is 0%.

What about the MIC50 [8] of the same compound?
The MIC50 was ≤ 0.03 µg/mL.

And the MIC90 [8]?
Its MIC90 is 0.06 µg/mL.

What about the MIC50 [9] of the same compound?
The MIC50 was 0.5 µg/mL.

What about the MIC90 [9] of the same compound?
Its MIC90 is 8 µg/mL.

What about the MIC50 [10] of the same compound?
The MIC50 was 0.06 µg/mL.

What about the MIC90 [10] of the same compound?
Its MIC90 is 0.125 µg/mL.

And the Activity [11]?
The Activity was 0%.

And the Activity [12]?
Its Activity is 0%.

What about the Activity [13] of the same compound?
The Activity was 7%.

What about the Activity [14] of the same compound?
Its Activity is 100%.

What about the Activity [15] of the same compound?
The Activity was 89%.

And the MIC50 [16]?
The MIC50 was 8 µg/mL.

And the MIC90 [16]?
The MIC90 was 64 µg/mL.

And the Activity [17]?
Its Activity is 7%.

What about the Activity [18] of the same compound?
Its Activity is 100%.

What about the Activity [19] of the same compound?
The Activity was 0%.

What about the Activity [20] of the same compound?
Its Activity is 0%.

And the Activity [21]?
Its Activity is 0%.

What about the MIC50 [22] of the same compound?
The MIC50 was 0.25 µg/mL.

And the MIC90 [22]?
Its MIC90 is 16 µg/mL.

And the MIC50 [23]?
Its MIC50 is 8 µg/mL.

What about the MIC90 [23] of the same compound?
Its MIC90 is 64 µg/mL.

What about the Activity [24] of the same compound?
The Activity was 89%.

What about the Activity [25] of the same compound?
Its Activity is 0%.

What about the MIC50 [26] of the same compound?
Its MIC50 is 0.5 µg/mL.

What about the MIC90 [26] of the same compound?
Its MIC90 is 8 µg/mL.

And the MIC50 [27]?
Its MIC50 is 0.5 µg/mL.

And the MIC90 [27]?
The MIC90 was 8 µg/mL.

What about the MIC50 [28] of the same compound?
Its MIC50 is 8 µg/mL.

And the MIC90 [28]?
Its MIC90 is 64 µg/mL.

What about the Activity [29] of the same compound?
The Activity was 0%.

What about the Activity [30] of the same compound?
Its Activity is 89%.

What about the Activity [31] of the same compound?
The Activity was 89%.

And the MIC50 [32]?
The MIC50 was 0.5 µg/mL.

And the MIC90 [32]?
Its MIC90 is 8 µg/mL.

And the Activity [33]?
The Activity was 7%.

And the MIC [34]?
Its MIC is 0.03 µg/mL.
